Structures are written as SMILES. Some results are limits rather than exact numbers.

The test system of assay [1] is Rattus norvegicus. The assay can be described thus: Effective dose was tested against the inhibition of sorbitol accumulation in sciatic nerves from streptozotocin-diabetic rats dosed at 3*25 mg/kg over 27h. It counts as functional. The conditions noted are these: Sciatic nerve.
The target in assay [2] is T1, Aldo-keto reductase family 1 member B1 (Homo sapiens, UniProt P15121). In words: Inhibitory activity against human placental aldose reductase.
The test system of assay [3] is Rattus norvegicus. In words: Inhibition of sorbitol accumulation in sciatic nerves from streptozotocin-diabetic rats dosed at 3*100 mg/kg over 27h. It counts as functional, Sciatic nerve. Put shortly: (§1)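 Male Sprague-Dawley rats (180–220 g, 42–54 days) made diabetic with streptozotocin 85 mg/kg at 0 h. Oral gavage at 4, 7 and 24 h, dose quoted per time point. Sciatic nerve sorbitol measured with sorbitol dehydrogenase/NAD in pH 9.4 glycine. Mean (±SEM) percent inhibition against untreated diabetic controls, Student's t test on absolute sorbitol.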

Assay [4] concerns Rattus norvegicus. In words: Inhibition of sorbitol accumulation in sciatic nerves from streptozotocin-diabetic rats dosed at 3*25 mg/kg over 27h. It counts as functional, Sciatic nerve.
Assay [5] deals with Rattus norvegicus. In words: Plasma concentration at 3h after the last dose of 25 mg/kg for 5 days. It counts as functional.
For assay [6], the system named is Rattus norvegicus. The assay can be described thus: In vivo inhibition of sorbitol accumulation in sciatic nerves from streptozotocin-diabetic rats dosed at 1*25 mg/kg over 5 days. It counts as functional, Sciatic nerve.
Assay [7] concerns Rattus norvegicus. In words: Nerve concentration at 3h after the last dose of 25 mg/kg for 5 days. It counts as functional.
Assay [8] addresses T1, Aldo-keto reductase family 1 member B1. In words: Compound was tested in vitro for its inhibitory activity against human placental aldose reductase.
For assay [9], the system named is Rattus norvegicus. The assay can be described thus: In vivo inhibition of sorbitol accumulation in sciatic nerves from streptozotocin-diabetic rats dosed at 3*25 mg/kg over 27h. It counts as functional, Sciatic nerve.
The target of assay [10] is T1, Aldo-keto reductase family 1 member B1. The assay can be described thus: (§2) ARI(aldose reductase inhibitor) enantiospecificity against human placental aldose reductase. The method in brief: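 Partially purified human placental enzyme (buffer homogenate, 33000g spin, pooled peak fractions, frozen). Rate of NADPH oxidation read at 340 nm, 25 °C, 12 min, in 50 mM phosphate pH 7.1 with 0.4 M NH4SO4, 0.067 mM NADPH, 1.0 mM dl-glyceraldehyde; enzyme at 4 milliunits. Molar IC50 ± SD over n experiments, from log-linear fit with common slope.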

Assay [11] relates to Rattus norvegicus. In words: Inhibition of sorbitol accumulation in sciatic nerves from streptozotocin-diabetic rats dosed at 3*50 mg/kg over 27h. It counts as functional, Sciatic nerve. The method in brief: as §1
In assay [12] the test system is Rattus norvegicus. The assay can be described thus: In vivo inhibition of sorbitol accumulation in sciatic nerves from streptozotocin-diabetic rats dosed over 27 h. at a dose of 25 mg/kg. It counts as functional. The following applies: Sciatic nerve.
For assay [13], the system named is Rattus norvegicus. In words: In vivo inhibition of sorbitol accumulation in sciatic nerves from streptozotocin-diabetic rats dosed over 5 days. at a dose of 10 mg/kg. It counts as functional. The following applies: Sciatic nerve, 120 h.
The test system of assay [14] is Rattus norvegicus. The assay can be described thus: In vivo inhibition of sorbitol accumulation in sciatic nerves from streptozotocin-diabetic rats dosed over 5 days. at a dose of 2.5 mg/kg. It counts as functional. The following applies: Sciatic nerve, 120 h.
The subject of assay [15] is Rattus norvegicus. The assay can be described thus: In vivo inhibition of sorbitol accumulation in sciatic nerves from streptozotocin-diabetic rats dosed over 27 h. at a dose of 10 mg/kg. The conditions noted are these: Sciatic nerve. It counts as functional.
Assay [16] deals with Rattus norvegicus. In words: In vivo inhibition of sorbitol accumulation in sciatic nerves from streptozotocin-diabetic rats given three doses over 27 h. at a dose of 2.5 mg/kg. The conditions noted are these: Sciatic nerve. It counts as functional. Put shortly:
as §1

For assay [17], the system named is Rattus norvegicus. The assay can be described thus: In vivo inhibition of sorbitol accumulation in sciatic nerves from streptozotocin-diabetic rats dosed over 27 h. at a dose of 5 mg/kg. The conditions noted are these: Sciatic nerve. It counts as functional.
Assay [18] concerns Rattus norvegicus. The assay can be described thus: In vivo inhibition of sorbitol accumulation in sciatic nerves from streptozotocin-diabetic rats given one dose per day over 5 days at a dose of 25 mg/kg.
In assay [19] the test system is Rattus norvegicus. In words: In vivo inhibition of sorbitol accumulation in sciatic nerves from streptozotocin-diabetic rats dosed over 5 days. at a dose of 5 mg/kg. It counts as functional. The following applies: Sciatic nerve, 120 h. Put shortly:
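Rats made diabetic with iv streptozotocin 85 mg/kg. From day 7, oral gavage once daily for 5 days. Animals killed 3 h after the last dose. Sorbitol in neutralized perchloric acid extracts of 25-mg sciatic nerve portions measured with sheep liver sorbitol dehydrogenase and NAD in pH 9.4 glycine. Percent inhibition against diabetic controls.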

In assay [20] the target is T1, Aldo-keto reductase family 1 member B1. The description is as §2. This is another data set of the same source.
Assay [21] has as its system Rattus norvegicus. The assay can be described thus: In vivo inhibition of sorbitol accumulation in sciatic nerves from streptozotocin-diabetic rats dosed over 5 days. at a dose of 25 mg/kg. The conditions noted are these: Sciatic nerve, 120 h. It counts as functional.
For assay [22], the species on record is Rattus norvegicus. The assay can be described thus: animal or person. The conditions noted are these: Sciatic nerve, 120 h, read-out: Inhibition.
For assay [23], the species on record is Rattus norvegicus. The assay can be described thus: animal or person. The conditions noted are these: Sciatic nerve, 27 h, read-out: Inhibition.

The term ED50 denotes the dose at which the effect has come halfway, by size or by number of responders. A high value points to a need for a large dose. As a reminder, the IC50 is the concentration that gives 50% inhibition. Lower therefore signals greater potency in that assay. Usually Inhibition stands for how much of the control response was suppressed. Take `O=C(O)C[C@]1(O)CCOc2ccc(F)cc21`: the ED50 in assay [1] stood at 71.4 mg/kg. This compound also showed an IC50 in [2] of 0.6 µM. In addition, the Inhibition in assay [3] amounted to 61%.

`C[C@@H]1C[C@@](O)(CC(=O)O)c2cc(Cl)c(Cl)cc2O1` (stereo in doubt; 18) displayed a 50% effective dose (ED50) in [1] of 8.06 mg/kg. Also, the IC50 in assay [2] was 0.18 µM; in [8] it was 0.14 µM; in assay [10] it was 0.156 µM. For the same compound, the Inhibition in [4] stood at 91%; in assay [6] it was 39%; in assay [9], 53%. Further, the Tissue levels in [5] turned out to be 19.7 µg/mL; in assay [7] it was 6.01 µg/mL.

Turning to `CC1(C)C[C@@](O)(CC(=O)O)c2cc(F)ccc2O1`, in assay [1], the 50% effect level (ED50) was put at a dose of 83.2 mg/kg. Also, in assay [2], the midpoint of inhibition, the IC50, lay at 3.46 µM. In assay [3], this compound displayed an Inhibition of 56%.

In the case of `C[C@@H]1C[C@@](O)(CC(=O)O)c2cc(F)ccc2O1`, the ED50 in assay [1] was 23 mg/kg. The results for the IC50 in [2] and in assay [8] were 0.2 µM and 0.31 µM, respectively. Moreover, the Inhibition was found to be 56% in assay [4]; 13% in assay [6]; 81% in assay [11]; 92% in assay [3]; 22% in assay [9]. The Tissue levels in assay [5] was less than 0.5 µg/mL.

The compound `C[C@@H]1C[C@@](O)(CC(=O)O)c2cc(Cl)c(Cl)cc2O1` (stereo in doubt; 58) showed an IC50 in assay [2] of 0.0509 µM. Also, the inhibition in vivo at 25 mg/kg in assay [12] was 89%. Moreover, the results for the inhibition in vivo at 10 mg/kg in assay [13] and in assay [15] were 68% and 70%, respectively. Moreover, the figures for the inhibition in vivo at 2.5 mg/kg in [14] and in assay [16] were 31% and 49%, respectively. The inhibition in vivo at 5 mg/kg in [17] was 60%; in [19] it was 34%. In addition, the Inhibition in [18] is 78%.

For the compound `C[C@@H]1C[C@@](O)(CC(=O)O)c2cc(F)c(Cl)cc2O1` (stereo in doubt; 60), the inhibition in vivo at 25 mg/kg is 98% in [12] and 97% in assay [21]. The same compound gave an IC50 in assay [20] of 0.0455 µM. In addition, the figures for the inhibition in vivo at 10 mg/kg in [13] and in [15] were 69% and 88%, respectively. Moreover, the figures for the inhibition in vivo at 2.5 mg/kg in [14] and in assay [23] were 19% and 39%, respectively. For the same compound, the inhibition in vivo at 5 mg/kg in assay [22] stood at 52%; in assay [17] it was 61%.

As to `O=C(O)Cc1nn(Cc2ccc(Br)cc2F)c(=O)c2ccccc12` [PONALRESTAT], the inhibition in vivo at 25 mg/kg worked out at 85% in [12] and 88% in [21]. For the same compound, the inhibition in vivo at 10 mg/kg in assay [13] and in assay [15] was 81% each time. Moreover, the inhibition in vivo at 2.5 mg/kg in assay [14] was determined as 0%; in assay [16], 12%. The inhibition in vivo at 5 mg/kg in assay [17] was 57%; in [19], 60%.
